Experimental findings from ChEMBL document CHEMBL3271948, “Irreversible enzyme inhibitors. 200. Active-site-directed inhibitors of deoxycytidine kinase” (J Med Chem, 1977) are described below.

Each structure is given as a SMILES string. Values after ≈ are worked out from the molar mass of the structure shown. Active and inactive are the calls of the source. No cut-off for these calls is given here.

The target in one series is Deoxycytidine kinase (Rattus norvegicus, UniProt P48769). Briefly: (§1) Irreversible inhibition of Walker 256 rat tumor deoxycytidine kinase by [3H]deoxycytidine binding assay. The note with it: read-out: I50. The essentials: (§2)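 Enzyme came from the 0–45% (NH4)2SO4 fraction of Walker 256 rat tumor, treated with 1 M HOAc. The assay contained [3H]deoxycytidine 0.025 mM, ATP 5 mM, MgCl2 5 mM and Tris pH 8.0 buffer 50 mM. Inhibitor was added in DMSO. Phosphorylated product was measured by adsorption to DEAE-cellulose filter disks. Inhibition was expressed as V0/V1, the uninhibited over the inhibited rate.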

Series [1] is described as follows: Maximum solubility of the compound. The class given is physicochemical.
For series [2], the target named is Deoxycytidine kinase (Rattus norvegicus) (UniProt P48769). Briefly: Irreversible inhibition of Walker 256 rat tumor deoxycytidine kinase assessed as ratio of V0/V1 by [3H]deoxycytidine binding assay. The essentials:
as §2

Series [3] shares this target. The series is described as §1. Summed up:
as §2

Deoxycytidine kinase, sequence (P48769 whole entry): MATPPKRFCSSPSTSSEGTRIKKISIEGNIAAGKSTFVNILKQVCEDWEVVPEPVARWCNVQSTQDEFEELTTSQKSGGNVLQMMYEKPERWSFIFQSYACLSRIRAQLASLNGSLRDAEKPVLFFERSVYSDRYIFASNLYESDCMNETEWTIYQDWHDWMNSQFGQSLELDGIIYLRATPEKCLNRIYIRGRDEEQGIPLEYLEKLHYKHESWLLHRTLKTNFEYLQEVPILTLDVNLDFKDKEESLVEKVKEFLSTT
Deoxycytidine kinase (Rattus norvegicus), sequence (P48769 whole entry): as above

The term solubility denotes how much of the substance goes into solution per volume. A high value points to much dissolved substance. For `Nc1ccnc(SCCCOc2ccccc2)n1`, the IC50 on Deoxycytidine kinase amounted to 2000 µM. This molecule had a solubility in series [1] of 1000 µM (≈ 261 µg/mL). Besides, the Ratio in series [2] was 1.5.
Turning to `Oc1nccc(Nc2ccccc2)n1`, the inhibition result in series [3] was “inactive”.
For the molecule `Nc1ccnc(Sc2ccc3ccccc3c2)n1`, the IC50 at Deoxycytidine kinase came to 500 µM. The solubility in series [1] turned out to be 500 µM (≈ 127 µg/mL). Further, the Ratio in series [2] is 2.
For `Nc1cc(OCc2ccccc2)[nH]c(=O)n1`, in series [3], the inhibition entry is “inactive”.
The same measure, in the same setting: the entry for `CS(=O)(=O)c1nc(N)cc(OCc2ccccc2)n1` is “inactive”.
As for `CCCCCSc1nccc(N)n1`, at Deoxycytidine kinase, the IC50 is 2600 µM. In series [3], this molecule came in with an IC of 2.6 mM. Further, the Ratio in series [2] turned out to be 2.
For `Nc1cc(OCc2ccccc2)ncn1`, the inhibition result in series [3] is “inactive”.
On the same count and under the same terms, the entry for `CSc1nc(N)cc(OCc2ccccc2)n1` is “inactive”.
In series [3], `Nc1cc[nH]c(=O)n1` registered an IC of 10 mM. Also, the Ratio in series [2] was 1.
On to `COc1ccc(-c2c[nH]c(=O)nc2N)cc1`, for which the inhibition result in series [3] is “inactive”.
Consider `Nc1ccnc(OCc2ccccc2)n1`, for which, at Deoxycytidine kinase, the IC50 was determined as 6000 µM. The same molecule showed an IC in series [3] of 7.5 mM. In addition, the Ratio in series [2] amounted to 2.4.
With `CCCCNc1cc(N)nc(=O)[nH]1`, the inhibition result in series [3] was “inactive”.
For `CCCCCCCCOc1nccc(N)n1`, on Deoxycytidine kinase, the IC50 is 1000 µM. The solubility in series [1] amounted to 250 µM (≈ 55.8 µg/mL). In series [2], the Ratio was 1.5.
With `Nc1ccn(CCCCc2ccccc2)c(=O)n1`, on Deoxycytidine kinase, the IC50 stood at 1000 µM. For the same molecule, the solubility in series [1] is 1000 µM (≈ 243 µg/mL). Further, the Ratio in series [2] was determined as 2.
As to `CC(C)CCn1ccc(N)nc1=O`, the IC50 on Deoxycytidine kinase is 5000 µM. Also, the IC in series [3] amounted to 5 mM. Further, the Ratio in series [2] stood at 2.
With `Nc1cc(NCc2ccccc2)[nH]c(=O)n1`, in series [3], the inhibition entry is “inactive”.
On to `CCCOc1nccc(N)n1`, for which the IC in series [3] came out at 5 mM. Besides, in series [2], the Ratio amounted to 1.
Consider `O=c1nc(NCc2ccccc2)cc[nH]1`, for which the inhibition entry in series [3] was “inactive”.
Consider `Nc1ccn(CCOc2ccccc2)c(=O)n1`, for which the IC50 at Deoxycytidine kinase came to 6000 µM. For the same molecule, in series [3], the IC stood at 5 mM. The Ratio in series [2] was 1.8.
`Nc1cc(Nc2ccccc2)[nH]c(=O)n1`: the inhibition entry in series [3] was “inactive”.
As to `Nc1ccnc(Oc2ccc(Cl)cc2)n1`, on Deoxycytidine kinase, the IC50 came to 5000 µM. The IC in series [3] stood at 5 mM. For the same molecule, the Ratio in series [2] is 2.
Regarding `Nc1ccnc(SCCCCc2ccccc2)n1`, the IC50 on Deoxycytidine kinase is 1000 µM. In addition, the solubility in series [1] was 500 µM (≈ 130 µg/mL). The Ratio in series [2] came out at 1.5.
Consider `O=C(Nc1ccnc(=O)[nH]1)c1ccccc1`, for which the inhibition result in series [3] is “inactive”.
Consider `CCCCCOc1nccc(N)n1`, for which the IC50 on Deoxycytidine kinase worked out at 7000 µM. In addition, the IC in series [3] worked out at 10 mM. Also, the Ratio in series [2] is 3.6.
Regarding `Nc1ccn(Cc2ccccc2)c(=O)n1`, the IC50 on Deoxycytidine kinase came to 12000 µM. The molecule also gave a solubility in series [1] of 2500 µM (≈ 503 µg/mL). Besides, in series [2], the Ratio was 1.4.
Regarding `CC(=O)Nc1cc[nH]c(=O)n1`, in series [3], the inhibition result was “inactive”.
In the case of `Nc1nc(=O)[nH]cc1-c1ccc(Cl)c(Cl)c1`, the inhibition entry in series [3] is “inactive”.
On to `Nc1ccnc(SCc2ccccc2)n1`, for which the IC50 at Deoxycytidine kinase is 2800 µM. The molecule also yielded an IC in series [3] of 4 mM. Further, the Ratio in series [2] stood at 2.8.
In series [3], `COCCOc1nccc(N)n1` yielded an IC of 5 mM. Also, the Ratio in series [2] was determined as 1.
With `CCCn1ccc(N)nc1=O`, the IC50 on Deoxycytidine kinase is 12000 µM. The same molecule gave an IC in series [3] of 5 mM. The Ratio in series [2] is 1.4.
Taken in the same sequence, the figures for `Nc1ccn(CCCOc2ccccc2)c(=O)n1` were 2500 µM, 2.5 mM and 2.
Regarding `CCCCCNc1cc[nH]c(=O)n1`, the inhibition result in series [3] is “inactive”.
As to `Nc1ccnc(SCc2ccc(Cl)cc2)n1`, the IC50 at Deoxycytidine kinase was found to be 1000 µM. In addition, the concentration in solution in series [1] (solubility) was 1000 µM (≈ 252 µg/mL). The Ratio in series [2] is 2.
Regarding `Nc1ccn(-c2cccc3ccccc23)c(=O)n1`, the IC50 on Deoxycytidine kinase was 1500 µM. This molecule came in with a solubility in series [1] of 500 µM (≈ 119 µg/mL). Besides, the Ratio in series [2] stood at 1.4.
